Here are results for 20 molecules from ChEMBL document CHEMBL1130064, “Substituted N-phenylisothioureas: potent inhibitors of human nitric oxide synthase with neuronal isoform selectivity” (J Med Chem, 1997).

For data set [1], the target named is T1, Nitric oxide synthase 3 (Homo sapiens) (UniProt P29474).
T1 sequence (whole entry): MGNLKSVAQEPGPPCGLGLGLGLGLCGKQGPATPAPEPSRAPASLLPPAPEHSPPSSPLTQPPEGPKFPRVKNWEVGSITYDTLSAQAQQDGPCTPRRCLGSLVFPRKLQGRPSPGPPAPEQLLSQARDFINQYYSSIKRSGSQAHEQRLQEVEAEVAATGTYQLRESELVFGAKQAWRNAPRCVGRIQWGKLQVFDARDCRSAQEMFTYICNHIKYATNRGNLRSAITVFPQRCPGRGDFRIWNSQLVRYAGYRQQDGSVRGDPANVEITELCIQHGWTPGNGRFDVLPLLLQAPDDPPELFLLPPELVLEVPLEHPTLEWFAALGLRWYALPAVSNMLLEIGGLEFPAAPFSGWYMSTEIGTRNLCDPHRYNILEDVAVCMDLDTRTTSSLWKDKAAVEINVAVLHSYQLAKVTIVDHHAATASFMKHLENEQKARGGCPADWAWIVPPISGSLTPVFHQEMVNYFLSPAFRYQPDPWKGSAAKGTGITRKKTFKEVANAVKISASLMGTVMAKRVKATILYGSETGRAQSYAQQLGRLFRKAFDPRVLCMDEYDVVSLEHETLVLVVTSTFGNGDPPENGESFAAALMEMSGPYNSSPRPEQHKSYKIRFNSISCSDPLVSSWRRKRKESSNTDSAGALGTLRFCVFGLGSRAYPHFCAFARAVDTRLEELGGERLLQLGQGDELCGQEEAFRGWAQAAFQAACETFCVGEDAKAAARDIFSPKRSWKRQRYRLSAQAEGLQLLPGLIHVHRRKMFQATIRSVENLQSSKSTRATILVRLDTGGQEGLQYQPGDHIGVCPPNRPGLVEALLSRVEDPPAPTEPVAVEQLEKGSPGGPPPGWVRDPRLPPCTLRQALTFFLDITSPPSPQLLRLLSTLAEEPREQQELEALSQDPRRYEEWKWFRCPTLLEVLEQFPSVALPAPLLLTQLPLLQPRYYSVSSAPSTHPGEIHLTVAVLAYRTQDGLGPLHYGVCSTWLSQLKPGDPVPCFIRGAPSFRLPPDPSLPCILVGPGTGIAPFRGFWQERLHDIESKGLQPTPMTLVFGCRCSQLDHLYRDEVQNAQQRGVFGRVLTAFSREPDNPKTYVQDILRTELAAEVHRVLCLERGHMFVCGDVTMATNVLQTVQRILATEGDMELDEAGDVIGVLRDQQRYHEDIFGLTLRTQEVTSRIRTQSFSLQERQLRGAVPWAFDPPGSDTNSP
The data set can be described thus: Percent inhibition of human Vascular Endothelial nitric oxide synthase at a concentration of 25 uM. As to conditions: at 25 µM.

The target in data set [2] is T2, Nitric oxide synthase, inducible (Homo sapiens, UniProt P35228). In words: Percent inhibition of Human inducible Nitric Oxide Synthase (iNOS) at a concentration of 25 uM. To be noted: at 25 µM. In a few lines:
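Human iNOS purified from the DLD-1 colorectal adenocarcinoma cell line. Percent inhibition of the enzyme was measured with test compound present.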

Data set [3] addresses T3, Nitric oxide synthase 1 (Homo sapiens, UniProt P29475). In words: Percent inhibition of human Neuronal nitric oxide synthase at a concentration of 25 uM. As to conditions: at 25 µM.
Data set [4] addresses T4, Nitric oxide synthase 3 (Homo sapiens, UniProt P29474).
T4 sequence (P29474 whole entry): T1 sequence (whole entry)
In words: Inhibitory activity against human vascular endothelial nitric oxide synthase. In a few lines: (§1)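 Purified human enzymes were used, with iNOS purified from the DLD-1 colorectal adenocarcinoma line. Percent inhibition was measured at three or more inhibitor concentrations and converted to inhibition constants (Ki).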

The target of data set [5] is T2, Nitric oxide synthase, inducible. In words: Inhibitory activity against human inducible nitric oxide synthase (iNOS). In a few lines: as §1
Data set [6] addresses T3, Nitric oxide synthase 1. In words: Inhibitory activity against human neuronal nitric oxide synthase in brain (nNOS). The class given is tissue-based.
Data set [7] has as its target T3, Nitric oxide synthase 1. In words: Percent inhibition of human Neuronal nitric oxide synthase in brain (nNOS) at a concentration of 25 uM. As to conditions: at 25 µM. The class given is tissue-based.
A short description of data set [8]: Clearance was determined. As to conditions: in vivo. In kind it is ADME, organism-based.
Data set [9] can be described thus: Michaelis-Menten constant was determined. In kind it is ADME. The gist of the method: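 Human nNOS conversion of L-arginine to L-citrulline was measured over a range of arginine with inhibitor at 0, 150 and 300 nM. Velocities were fitted to V = Vmax[S]/{[S] + Km(1 + [I]/Ki)} to give Km.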
A short description of data set [10]: The half life was determined. The class given is ADME.

T3 sequence (P29475 whole entry): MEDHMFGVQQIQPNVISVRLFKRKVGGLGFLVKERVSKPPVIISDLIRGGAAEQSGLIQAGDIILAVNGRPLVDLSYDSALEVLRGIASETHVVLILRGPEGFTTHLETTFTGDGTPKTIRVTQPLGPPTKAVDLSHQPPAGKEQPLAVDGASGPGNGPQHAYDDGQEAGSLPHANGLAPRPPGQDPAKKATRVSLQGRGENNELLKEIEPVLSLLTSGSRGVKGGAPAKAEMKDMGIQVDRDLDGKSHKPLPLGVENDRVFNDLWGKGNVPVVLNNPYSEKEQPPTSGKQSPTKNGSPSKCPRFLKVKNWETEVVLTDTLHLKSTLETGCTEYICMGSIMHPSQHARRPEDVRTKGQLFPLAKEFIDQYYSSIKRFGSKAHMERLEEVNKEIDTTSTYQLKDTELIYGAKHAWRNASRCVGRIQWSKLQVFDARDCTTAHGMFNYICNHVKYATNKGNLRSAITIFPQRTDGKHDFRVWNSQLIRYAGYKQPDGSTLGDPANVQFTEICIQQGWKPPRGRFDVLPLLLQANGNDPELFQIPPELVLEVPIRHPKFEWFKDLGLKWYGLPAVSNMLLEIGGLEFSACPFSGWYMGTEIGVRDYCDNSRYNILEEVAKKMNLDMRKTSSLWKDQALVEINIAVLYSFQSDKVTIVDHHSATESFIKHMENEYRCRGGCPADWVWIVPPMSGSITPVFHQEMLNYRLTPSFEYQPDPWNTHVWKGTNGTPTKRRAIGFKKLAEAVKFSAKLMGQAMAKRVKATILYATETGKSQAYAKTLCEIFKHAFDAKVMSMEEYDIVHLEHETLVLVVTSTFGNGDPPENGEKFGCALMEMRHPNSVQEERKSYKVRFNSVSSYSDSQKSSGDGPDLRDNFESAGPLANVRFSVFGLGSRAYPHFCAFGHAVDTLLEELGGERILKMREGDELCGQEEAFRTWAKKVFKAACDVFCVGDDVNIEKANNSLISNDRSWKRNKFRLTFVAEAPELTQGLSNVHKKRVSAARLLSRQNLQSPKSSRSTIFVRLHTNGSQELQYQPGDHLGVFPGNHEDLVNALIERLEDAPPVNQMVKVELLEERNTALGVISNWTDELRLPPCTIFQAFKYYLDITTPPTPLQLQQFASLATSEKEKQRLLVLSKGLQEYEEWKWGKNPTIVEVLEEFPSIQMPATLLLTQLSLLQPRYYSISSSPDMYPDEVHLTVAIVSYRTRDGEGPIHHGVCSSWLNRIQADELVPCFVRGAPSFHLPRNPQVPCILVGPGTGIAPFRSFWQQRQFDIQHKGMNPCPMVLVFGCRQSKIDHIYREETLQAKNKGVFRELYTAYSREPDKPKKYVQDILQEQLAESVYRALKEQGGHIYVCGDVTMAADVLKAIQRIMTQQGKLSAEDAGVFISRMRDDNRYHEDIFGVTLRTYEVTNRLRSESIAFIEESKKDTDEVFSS
T2 sequence (P35228 whole entry): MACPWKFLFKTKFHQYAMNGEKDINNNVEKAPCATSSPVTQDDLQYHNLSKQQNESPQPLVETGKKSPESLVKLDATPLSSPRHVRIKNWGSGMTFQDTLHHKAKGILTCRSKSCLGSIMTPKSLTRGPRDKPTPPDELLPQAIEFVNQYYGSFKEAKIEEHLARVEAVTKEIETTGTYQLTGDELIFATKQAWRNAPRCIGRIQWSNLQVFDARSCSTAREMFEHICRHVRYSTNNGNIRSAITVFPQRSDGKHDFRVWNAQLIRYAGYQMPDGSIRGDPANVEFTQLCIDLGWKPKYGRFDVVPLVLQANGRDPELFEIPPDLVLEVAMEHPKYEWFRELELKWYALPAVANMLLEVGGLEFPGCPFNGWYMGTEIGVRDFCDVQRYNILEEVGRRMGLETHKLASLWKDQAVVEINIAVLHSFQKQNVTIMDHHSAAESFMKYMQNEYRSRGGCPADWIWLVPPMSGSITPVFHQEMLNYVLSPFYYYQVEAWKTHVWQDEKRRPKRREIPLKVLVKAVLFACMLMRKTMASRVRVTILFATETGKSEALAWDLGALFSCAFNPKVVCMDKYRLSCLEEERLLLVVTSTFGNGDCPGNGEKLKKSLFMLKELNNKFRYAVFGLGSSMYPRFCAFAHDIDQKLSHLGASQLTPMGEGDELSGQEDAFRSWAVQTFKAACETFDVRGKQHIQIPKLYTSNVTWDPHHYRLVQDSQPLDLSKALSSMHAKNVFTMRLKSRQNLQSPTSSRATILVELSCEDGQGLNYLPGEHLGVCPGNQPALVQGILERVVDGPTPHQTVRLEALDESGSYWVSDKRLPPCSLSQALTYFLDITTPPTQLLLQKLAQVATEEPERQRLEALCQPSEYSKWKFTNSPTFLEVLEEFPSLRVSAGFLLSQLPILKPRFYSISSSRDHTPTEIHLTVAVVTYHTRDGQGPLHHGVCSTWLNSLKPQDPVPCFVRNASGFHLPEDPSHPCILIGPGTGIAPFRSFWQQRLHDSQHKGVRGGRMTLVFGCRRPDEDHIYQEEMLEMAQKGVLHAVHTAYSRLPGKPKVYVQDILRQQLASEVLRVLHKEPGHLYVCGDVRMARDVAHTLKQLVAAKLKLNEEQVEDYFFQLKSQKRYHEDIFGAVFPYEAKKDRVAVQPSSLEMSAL

As to `CCCCSC(=N)Nc1ccc(C(F)(F)F)cc1`, the inhibition in data set [1], in [2] and in [3] was 0% in each case.

Take `CCSC(=N)Nc1ccc(OC(F)(F)F)cc1`: the Ki in data set [4] was found to be 17 µM; in [5] it was 55 µM; in data set [6] it was 0.7 µM.

With `CCOC(=O)c1ccc(NC(=N)SCC)cc1`, the affinity in data set [5] corresponds to a Ki of 63 µM.

On to `CC(C)SC(=N)Nc1ccc(C(F)(F)F)cc1`, for which the inhibition in data set [1] and in [2] was 0% throughout. The molecule also displayed a Ki in data set [6] of 29 µM.

Turning to `CCSC(=N)Nc1ccccc1C(C)C`, the affinity in data set [6], expressed as Ki, was 1.1 µM.

For `CCSC(=N)Nc1ccc([N+](=O)[O-])cc1`, the Ki in data set [4] was found to be 9.1 µM; in [5], 54 µM; in [6] it was 0.66 µM.

`CCSC(=N)Nc1ccc(Cl)cc1`: the Ki was 0.9 µM in data set [4], 4.2 µM in data set [5] and 0.14 µM in [6].

`CCSC(=N)Nc1ccc(C(=O)O)cc1`: the inhibition in data set [1] is 14%; in [2] it was 0%. Further, affinity in data set [6] was put at a Ki of 58 µM.

Consider `N=C(Nc1ccc(C(F)(F)F)cc1)SCc1ccccc1`, for which the inhibition in data set [1] was found to be 0%; in data set [2] it was 0%; in [7], 11%.

The molecule `CCSC(=N)Nc1ccc(C(F)(F)F)cc1.Cl` returned a Clearance in [8] of 93.3 mL/min/kg. Besides, the Km in data set [9] was found to be 2 µM. The half-life stood at 4 min in data set [10] (read-out: T1/2 alpha) and 31 min in data set [10] (read-out: T1/2 beta). The affinity in data set [5] corresponds to a Ki of 37 µM.

Consider `CSC(=N)Nc1ccc(C(F)(F)F)cc1`, for which the Ki came out at 31 µM in data set [4] and 4.6 µM in [6]. The molecule further gave an inhibition in data set [2] of 0%.

Take `CCSC(=N)Nc1ccncc1`: the values for the inhibitory constant (Ki) in data set [4], in [5] and in [6] were 16 µM, 22 µM and 0.8 µM, respectively.

`CCSC(=N)Nc1ccccc1C(F)(F)F`: in data set [4], affinity was put at a Ki of 18 µM.

For the molecule `CCSC(=N)Nc1cccnc1`, the figures for the Ki in data set [4] and in data set [5] were 7 µM and 23 µM, respectively.

With `CSC(=N)Nc1ccc([N+](=O)[O-])cc1`, the Ki in data set [4] came to 17 µM; in data set [6], 3.3 µM. The molecule also came in with an inhibition in data set [2] of 0%.

As for `CCCSC(=N)Nc1ccc(C(F)(F)F)cc1`, the inhibition in [1] amounted to 0%; in data set [2] it was 4%. The molecule further yielded a Ki in data set [6] of 64 µM.

Take `CCSC(=N)Nc1ccccn1`: the Ki in data set [4] stood at 17 µM; in data set [5], 23 µM.

`CCSC(=N)Nc1ccc(C(C)C)cc1` yielded a Ki in data set [5] of 25 µM.

On to `CSC(=N)Nc1ccc(Cl)cc1`, for which the Ki worked out at 2.6 µM in [4], 42 µM in [5] and 0.57 µM in data set [6].

On to `CCSC(=N)Nc1ccccc1`, for which the Ki in data set [4] came to 0.4 µM; in data set [5], 0.87 µM; in [6], 0.12 µM.

A word on the inhibition: it is the drop in the measured response relative to a control, in per cent. The Ki is a dissociation constant, usually derived from enzyme kinetics or from competition with a known ligand. Lower therefore signals tighter binding. The term Km denotes the concentration of substrate that gives half-maximal velocity.
